Experimental data published in ChEMBL document CHEMBL1152279 (J Med Chem, 2008).

How the values were obtained:
Histamine H2 receptor [1] = target: T1, Histamine H2 receptor (Cavia porcellus, UniProt P47747); test: Antagonist activity at histamine H2 receptor in guinea pig spontaneously beating right atrium assessed as inhibition of histamine-induced positive chronotropic activity; format: functional, tissue-based, Cardiac atrium
Histamine H2 receptor [2] = target: T1, Histamine H2 receptor; test: Agonist activity at histamine H2 receptor in guinea pig spontaneously beating right atrium assessed as positive chronotropic activity; format: functional, tissue-based, Cardiac atrium
Histamine H1 receptor = Histamine H1 receptor (Cavia porcellus, UniProt P31389); test: Antagonist activity at histamine H1 receptor in guinea pig ileum assessed as inhibition of histamine-induced […]; format: functional, tissue-based; settings: for Kb: read-out: pA2 (converted)
Histamine H1 receptor, sequence (P31389 whole entry, the tested form may be a part): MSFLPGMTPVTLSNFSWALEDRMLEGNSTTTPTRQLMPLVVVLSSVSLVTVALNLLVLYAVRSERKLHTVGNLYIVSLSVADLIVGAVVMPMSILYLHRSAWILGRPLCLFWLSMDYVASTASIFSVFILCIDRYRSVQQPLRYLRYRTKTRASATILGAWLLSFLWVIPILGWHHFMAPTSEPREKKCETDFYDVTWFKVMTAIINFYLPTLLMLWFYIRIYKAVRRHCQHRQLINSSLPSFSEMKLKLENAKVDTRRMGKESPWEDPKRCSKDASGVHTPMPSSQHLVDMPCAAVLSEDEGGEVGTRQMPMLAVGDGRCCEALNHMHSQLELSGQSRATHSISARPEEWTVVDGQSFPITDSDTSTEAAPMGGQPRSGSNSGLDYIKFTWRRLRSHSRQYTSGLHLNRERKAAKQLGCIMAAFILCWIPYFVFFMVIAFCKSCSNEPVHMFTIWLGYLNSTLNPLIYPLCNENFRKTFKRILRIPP

Histamine H2 receptor [3] = target: T2, Histamine H2 receptor (Homo sapiens, UniProt P25021); test: Activity at human recombinant histamine H2 receptor-Gsalpha fusion protein expressed in Sf9 cells by steady-state GTPase activity assay
T2 sequence (P25021 whole entry, the tested form may be a part): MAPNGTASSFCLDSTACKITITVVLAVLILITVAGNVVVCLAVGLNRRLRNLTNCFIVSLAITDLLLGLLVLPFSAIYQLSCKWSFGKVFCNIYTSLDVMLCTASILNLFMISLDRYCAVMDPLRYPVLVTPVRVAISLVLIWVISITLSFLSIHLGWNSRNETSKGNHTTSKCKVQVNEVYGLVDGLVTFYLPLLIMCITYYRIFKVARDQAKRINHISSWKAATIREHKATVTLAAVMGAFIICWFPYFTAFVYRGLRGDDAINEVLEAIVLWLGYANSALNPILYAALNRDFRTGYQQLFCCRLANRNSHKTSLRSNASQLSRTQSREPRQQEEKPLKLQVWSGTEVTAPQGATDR
How it was run: (§1)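 Membranes from Sf9 insect cells expressing the receptor construct named in each line: hH1R with RGS4, hH2R-GsR or gpH2R-GsR fusion, hH3R with GRi, Gβ1γ2 and RGS4, or hH4R-RGS19 fusion with GRi2 and Gβ1γ2. Values are mean ± SEM.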

Histamine H2 receptor [4] = target: T1, Histamine H2 receptor; test: Activity at guinea pig recombinant histamine H2 receptor-Gsalpha fusion protein expressed in Sf9 cells by steady-state GTPase activity assay; how it was run: as §1
Histamine H4 receptor = Histamine H4 receptor (Homo sapiens, UniProt Q9H3N8); test: Activity at human recombinant histamine H4 receptor-RGS19 fusion protein expressed in Sf9 cells coexpressing Galphai2 and G-beta-1-gamma-2 by steady-state GTPase activity assay
[5] = target: Histamine H2 receptor (Cavia porcellus) (UniProt P47747); test: Agonist activity at histamine H2 receptor in guinea pig spontaneously beating right atrium assessed as positive chronotropic activity relative to histamine; format: functional, tissue-based; settings: Cardiac atrium
Histamine H2 receptor (Cavia porcellus), sequence (P47747 whole entry, the tested form may be a part): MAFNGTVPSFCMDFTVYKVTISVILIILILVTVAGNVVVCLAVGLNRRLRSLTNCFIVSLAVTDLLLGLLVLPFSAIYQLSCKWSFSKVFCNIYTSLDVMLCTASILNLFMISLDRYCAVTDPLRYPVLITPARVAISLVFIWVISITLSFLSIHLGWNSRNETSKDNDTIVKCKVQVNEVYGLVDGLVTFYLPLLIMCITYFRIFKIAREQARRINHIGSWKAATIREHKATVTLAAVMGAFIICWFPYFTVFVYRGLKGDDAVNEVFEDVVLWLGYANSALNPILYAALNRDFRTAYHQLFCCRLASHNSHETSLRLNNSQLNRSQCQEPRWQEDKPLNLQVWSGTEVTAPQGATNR

[6] = target: Histamine H1 receptor (Homo sapiens) (UniProt P35367); test: Antagonist activity at histamine H1 receptor in human U373 MG cells assessed as inhibition of histamine-induced intracellular calcium level preincubated for 15 mins prior to histamine challenge; format: functional, cell-based; settings: U-373MG ATCC
Histamine H1 receptor (Homo sapiens), sequence (P35367 whole entry, the tested form may be a part): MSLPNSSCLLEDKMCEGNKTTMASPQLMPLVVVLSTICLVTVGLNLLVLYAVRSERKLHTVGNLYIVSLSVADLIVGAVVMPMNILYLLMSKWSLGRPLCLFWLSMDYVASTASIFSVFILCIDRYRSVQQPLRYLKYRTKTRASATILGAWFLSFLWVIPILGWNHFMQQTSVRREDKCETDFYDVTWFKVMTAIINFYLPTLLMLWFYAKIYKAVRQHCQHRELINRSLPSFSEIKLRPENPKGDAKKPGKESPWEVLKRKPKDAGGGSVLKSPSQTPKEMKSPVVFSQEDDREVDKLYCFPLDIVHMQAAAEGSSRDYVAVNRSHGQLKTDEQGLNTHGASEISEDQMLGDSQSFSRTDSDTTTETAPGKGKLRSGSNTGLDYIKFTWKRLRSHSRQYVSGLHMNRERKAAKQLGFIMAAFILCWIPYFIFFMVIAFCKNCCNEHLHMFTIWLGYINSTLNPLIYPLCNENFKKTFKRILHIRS
How it was run: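 U373-MG human cells expressing H1R, calcium assay. […] KB was derived from IC50 by the Cheng-Prusoff equation. Values are the mean of two experiments.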

Histamine H3 receptor [7] = target: T3, Histamine H3 receptor (Homo sapiens, UniProt Q9Y5N1); test: Activity at human recombinant histamine H3 receptor expressed in Sf9 cells coexpressing Galphai, G-beta-1-gamma-2 and RGS4 by steady-state GTPase activity assay
T3 sequence (Q9Y5N1 whole entry, the tested form may be a part): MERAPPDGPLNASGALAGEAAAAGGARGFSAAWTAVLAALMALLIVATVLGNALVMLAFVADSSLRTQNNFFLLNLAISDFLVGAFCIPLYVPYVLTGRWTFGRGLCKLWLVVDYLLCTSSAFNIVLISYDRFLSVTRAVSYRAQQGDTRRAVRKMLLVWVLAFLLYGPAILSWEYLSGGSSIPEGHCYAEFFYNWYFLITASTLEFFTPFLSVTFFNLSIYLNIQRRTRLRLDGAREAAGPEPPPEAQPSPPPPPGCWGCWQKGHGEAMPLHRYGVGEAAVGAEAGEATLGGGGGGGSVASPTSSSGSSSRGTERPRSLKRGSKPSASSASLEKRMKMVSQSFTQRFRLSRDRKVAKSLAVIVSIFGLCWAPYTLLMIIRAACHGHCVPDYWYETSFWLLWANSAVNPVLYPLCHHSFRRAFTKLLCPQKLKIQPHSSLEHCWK
How it was run: (§2)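 Membranes from Sf9 insect cells expressing the receptor construct named in each line: hH1R with RGS4, hH2R-GsR or gpH2R-GsR fusion, hH3R with GRi, Gβ1γ2 and RGS4, or hH4R-RGS19 fusion with GRi2 and Gβ1γ2. […] Values are mean ± SEM.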

[8] = Terminal half life in nude mouse plasma; format: ADME, organism-based; settings: read-out: beta t1/2
[9] = Dissociation constant, pKa of the compound; format: physicochemical
[10] = target: Histamine H2 receptor (Cavia porcellus) (UniProt P47747); test: Antagonist activity at histamine H2 receptor in guinea pig spontaneously beating right atrium assessed as positive chronotropic activity at 58 uM relative to histamine; format: functional, tissue-based; settings: Cardiac atrium
[11] = target: Histamine H2 receptor (Cavia porcellus) (UniProt P47747); test: Antagonist activity at histamine H2 receptor in guinea pig spontaneously beating right atrium assessed as histamine Emax at 58 uM; format: functional, tissue-based; settings: Cardiac atrium
[12] = target: Histamine H2 receptor (Cavia porcellus) (UniProt P47747); test: Activity at guinea pig recombinant histamine H2 receptor-Gsalpha fusion protein expressed in Sf9 cells by steady-state GTPase activity assay relative to histamine; how it was run: as §2
[13] = target: Histamine H1 receptor (Homo sapiens) (UniProt P35367); test: Activity at human recombinant histamine H1 receptor expressed in Sf9 cells coexpressing RGS4 by steady-state GTPase activity assay relative to histamine; how it was run: as §2
Histamine H2 receptor [14] = target: T2, Histamine H2 receptor; test: Activity at human recombinant histamine H2 receptor-Gsalpha fusion protein expressed in Sf9 cells by steady-state GTPase activity assay relative to histamine; how it was run: as §2
[15] = target: Histamine H1 receptor (Cavia porcellus) (UniProt P31389); test: Antagonist activity at histamine H1 receptor in guinea pig ileum assessed as […]
Histamine H1 receptor (Cavia porcellus), sequence (P31389 whole entry): as the sequence (P31389 whole entry, the tested form may be a part) above

Histamine H3 receptor [16] = target: T3, Histamine H3 receptor; test: Activity at human recombinant histamine H3 receptor expressed in Sf9 cells coexpressing Galphai2, G-beta-1-gamma-2 and RGS4 by steady-state GTPase activity assay relative to histamine; how it was run: as §2

T1 sequence (P47747 whole entry): as the sequence (P47747 whole entry, the tested form may be a part) above

| Compound | EC50 (Histamine H2 receptor [2]) [nM] | Kb (Histamine H1 receptor) [nM] | Activity [5] [%] | Emax [5] [%] | Kb [6] [nM] | further results |
| --- | --- | --- | --- | --- | --- | --- |
| CC(CCN=C(N)NC(=O)CCc1cnc[nH]1)c1ccccc1 (stereo not given) |  |  |  |  |  | pA2 (Histamine H2 receptor [1]): 5.19 |
| N=C(NCCCc1c[nH]cn1)NC(=O)c1ccccc1 | 1170 |  | 86 | 89 | 15800 | pA2 (Histamine H1 receptor): > 5 |
| CC(=O)NC(=N)N |  |  |  |  |  | pKa [9]: 7.6 |
| N=C(NCCCc1c[nH]cn1)NC(=O)CCCc1ccccc1 | 56.2 | 1820 | 1780 | 94 | 7100 |  |
| CC(CCNC(=N)NC(=O)CCc1c[nH]cn1)c1ccccc1 (stereo not given) |  |  |  |  | 9300 | Emax [10]: 7%; Emax [11]: 45% |
| CC(CC(=O)/N=C(\N)NCCCc1c[nH]cn1)c1ccccc1 (stereo not given) |  |  | 6350 | 99 | 3000 | Activity [12]: 10000%; Efficacy [12]: 1.03; Activity (Histamine H3 receptor [16]): 1024%; Efficacy (Histamine H3 receptor [16]): 0.24; Activity [13]: 1.3%; Efficacy [13]: 0.35; Activity (Histamine H2 receptor [14]): 1800%; Efficacy (Histamine H2 receptor [14]): 0.87 |
| N=C(NCCCc1c[nH]cn1)NC(=O)CC(c1ccccc1)c1ccc(F)c(F)c1 (stereo not given) |  |  | 1850 | 81 | 1200 | pD'2 [15]: 6.06 |
| N=C(NCCCc1c[nH]cn1)NC(=O)CC(c1ccc(F)cc1)c1ccc(F)cc1 | 204 |  | 490 | 76 | 1400 | pD'2 [15]: 5.95 |
| N=C(NCCCc1c[nH]cn1)NC(=O)CCc1ccccc1 | 166 | 2140 | 607 | 97 | 9200 |  |
| CC(C(=O)NC(N)=NCCCc1cnc[nH]1)C1CCCCC1 (stereo not given) | 138 | 2340 |  |  |  |  |
| NC(=NCCCc1cnc[nH]1)NC(=O)CC1CCCCC1 | 100 | 2450 |  |  |  |  |
| N=C(NCCCc1c[nH]cn1)NC(=O)CCCC1CCCCC1 | 372 | 741 | 269 | 89 | 1100 |  |
| NC(=NCCCc1cnc[nH]1)NC(=O)CCC1CCCCC1 | 61.7 | 6170 |  |  |  |  |
| Cc1nc[nH]c1CSCC(=O)NC(N)=NCCCc1cnc[nH]1 | 30.9 | 4270 |  |  |  |  |
| NC(=NCCCc1cnc[nH]1)NC(=O)C1CCCCC1 | 47.9 | 5130 |  |  |  |  |
| Cc1[nH]cnc1CSCCNC(=N)NCCCc1c[nH]cn1 [IMPROMIDINE] | 20 | 3390 | 5000 | 100 |  |  |
| N=C(N)N [GUANIDINE] |  |  |  |  |  | pKa [9]: 12.5 |
| N=C(NCCCc1c[nH]cn1)NC(=O)CC(c1ccccc1)c1nccs1 (stereo not given) |  |  | 2630 | 100 | 6800 | Activity [12]: 8570%; Efficacy [12]: 0.94; Kb (Histamine H3 receptor [7]): 113 nM; Activity [13]: 1%; Activity (Histamine H2 receptor [14]): 1000%; Efficacy (Histamine H2 receptor [14]): 0.8 |
| CC(CC(=O)NC(=N)NCCCc1c[nH]cn1)c1cccs1 (stereo not given) |  |  | 2630 | 99 | 2100 | Activity [12]: 5710%; Efficacy [12]: 1.05; Activity (Histamine H3 receptor [16]): 1530%; Efficacy (Histamine H3 receptor [16]): 0.29; Activity [13]: 1.8%; Activity (Histamine H2 receptor [14]): 1160%; Efficacy (Histamine H2 receptor [14]): 0.97 |
| NC(=NCCCc1cnc[nH]1)NC(=O)Cc1ccccc1 | 182 | 575 |  |  |  |  |
| N=C(NCCCc1c[nH]cn1)NC(=O)CC(c1ccc(F)c(F)c1)c1nccs1 (stereo not given) | 50.1 | 4680 | 2000 | 90 | 4600 | half-life [8]: 28 min |
| N=C(NCCCc1c[nH]cn1)NC(=O)CCCCc1ccccc1 | 468 | 562 | 211 | 86 |  |  |

More lines, main results first:

| EC50 (Histamine H2 receptor [2]) [nM] | Kb (Histamine H1 receptor) [nM] | Activity [5] [%] | Emax [5] [%] | Kb [6] [nM] | Compound | further results |
| --- | --- | --- | --- | --- | --- | --- |
| 38 | 4680 |  |  |  | NC(=NCCCc1cnc[nH]1)NC(=O)CC(c1ccccc1)c1nccs1 (stereo not given) | EC50 (Histamine H2 receptor [3]): 120 nM; EC50 (Histamine H2 receptor [4]): 14 nM; EC50 (Histamine H4 receptor): 66.3 nM |
| 15.8 | 1350 |  |  |  | CC(CC(=O)NC(N)=NCCCc1cnc[nH]1)c1ccccc1 (stereo not given) | EC50 (Histamine H3 receptor [7]): 2.45 nM; half-life [8]: 67 min; EC50 (Histamine H2 receptor [3]): 67 nM; EC50 (Histamine H2 receptor [4]): 12 nM; EC50 (Histamine H4 receptor): 15.3 nM |
|  |  | 3530 | 85 |  | N=C(NCCCc1c[nH]cn1)NC(=O)CC(c1ccccc1)c1ccccc1 | Activity [12]: 19000%; Efficacy [12]: 0.93; Kb (Histamine H3 receptor [7]): 17.1 nM; Activity [13]: 6.4%; Efficacy [13]: 0.19; Activity (Histamine H2 receptor [14]): 1500%; Efficacy (Histamine H2 receptor [14]): 0.69; pD'2 [15]: 5.2 |
| 51.3 | 11200 | 1960 | 97 | 4900 | N=C(NCCCc1c[nH]cn1)NC(=O)CC(c1ccccc1)c1ccccn1 (stereo not given) |  |
| 646 | 9770 | 154 | 64 | 8700 | N=C(NCCc1c[nH]cn1)NC(=O)CC(c1ccccc1)c1ccccc1 | pD'2 [15]: 4.55 |
| 28.2 | 741 |  |  |  | NC(=NCCCc1cnc[nH]1)NC(=O)CC(c1ccccc1)c1ccccc1 | EC50 (Histamine H2 receptor [3]): 78 nM; EC50 (Histamine H2 receptor [4]): 6 nM; EC50 (Histamine H4 receptor): 8.6 nM |
| 3630 | > 10000 |  |  |  | CC(C(=O)NC(N)=NCCCc1cnc[nH]1)c1ccccc1 (stereo not given) |  |
| 55 |  | 1830 | 95 |  | N=C(NCCCc1c[nH]cn1)NC(=O)CC(c1ccccc1)c1ccc(F)cc1 (stereo not given) | pD'2 [15]: 5.39 |
| 38 |  |  |  |  | CC(CC(=O)NC(N)=NCCCc1cnc[nH]1)c1cccs1 (stereo not given) | EC50 (Histamine H3 receptor [7]): 1.64 nM; EC50 (Histamine H2 receptor [3]): 109 nM; EC50 (Histamine H2 receptor [4]): 21 nM; EC50 (Histamine H4 receptor): 6.3 nM |
